Experimental data reported in ChEMBL document CHEMBL4431351, “1,2-Benzisoselenazol-3(2H)-one Derivatives As a New Class of Bacterial Urease Inhibitors” (J Med Chem, 2016).
Calls of active or inactive are those of the source. The rule behind the calls is not given here.

Key:
[1] = Steady state inhibition of Sporosarcina pasteurii CCM 2056 urease using urea as substrate assessed as inhibition constant for final enzyme conformation-inhibitor complex by measuring ammonia levels after 120 mins by phenol-hypochlorite method
Procedure, shortened: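 S. pasteurii urease (113.5 pM final) added to stirred mixtures with 25 mM urea and varied inhibitor (water or DMF), 3 mM phosphate pH 7.5, 37°C. Ammonia sampled over 120 min by phenol-hypochlorite. Progress curves fitted to integrated slow-binding equation. Ki and Ki* derived using Km and Vmax of uninhibited enzyme.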

[2] = target: T1, Urease subunit alpha/Urease subunit beta (Helicobacter pylori (strain ATCC 700392 / 26695) (Campylobacterpylori), UniProt P69996); experiment: (§1) Inhibition of urease in Helicobacter pylori J99 in Brucella broth using urea as substrate preincubated for 2 hrs followed by substrate addition measured after 2 hrs by Berthelot assay; assay type: protein-complex assay
Procedure, shortened: (§2)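 Unwashed H. pylori J99 cells from 48 h Brucella broth culture (5% FBS, 1% IsoVitalex), resuspended in 10 mM PBS pH 7.2, about 1×10⁷ cfu/mL. Cells preincubated 2 h with inhibitor before 5 mM urea was added. Timed aliquots assayed by Berthelot method; three repeats.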

Sporosarcina pasteurii [3] = experiment: Competitive inhibition of Sporosarcina pasteurii CCM 2056 urease using urea as substrate assessed as ammonia levels after 120 mins by Lineweaver-Burk plot analysis
Procedure, shortened: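 Purified native S. pasteurii urease (113.5 pM final) preincubated with rising inhibitor levels in 3 mM phosphate buffer pH 7.5, 37°C, until equilibrium; urea 1–60 mM then added. Initial rates measured by phenol-hypochlorite ammonia read-out; mode and constants from Lineweaver-Burk plots using at least 5 inhibitor concentrations.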

[4] = target: T1, Urease subunit alpha/Urease subunit beta; experiment: Inhibition of recombinant Helicobacter pylori urease expressed in Escherichia coli rosetta DE3 using urea as substrate assessed as transformed cell urea splitting activity preincubated for 2 hrs followed by substrate addition measured after 2 hrs by Berthelot assay
Procedure, shortened: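 Induced, PBS-washed E. coli Rosetta pGEM::ureOP cells (1×10⁹ cfu/mL) held 2 h with inhibitor in 10 mM PBS. Urea then added to 5 mM. Ammonia in timed aliquots measured by Berthelot assay against an inhibitor-free reference. DMF effect checked. Three repeats.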

[5] = target: T1, Urease subunit alpha/Urease subunit beta; experiment: (§3) Inhibition of urease in Helicobacter pylori J99 in Brucella broth using urea as substrate after 2 hrs by Berthelot assay; assay type: protein-complex assay
Procedure, shortened: (§4)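 H. pylori J99 passaged on blood Columbia agar, microaerophilic, 37°C. Then grown 48 h in Brucella broth with 5% FBS and 1% IsoVitalex, spun once and resuspended in 10 mM PBS pH 7.2 without washing. About 1×10⁷ cfu/mL added to PBS with 5 mM urea and inhibitor. Berthelot ammonia read-out, triplicate.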

[6] = target: T1, Urease subunit alpha/Urease subunit beta; experiment: (§5) Inhibition of recombinant Helicobacter pylori urease expressed in Escherichia coli rosetta DE3 using urea as substrate assessed as transformed cell urea splitting activity after 2 hrs by Berthelot assay
Procedure, shortened: (§6)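 E. coli Rosetta pGEM::ureOP cells grown in LB with ampicillin at 37°C, induced with 0.75 mM IPTG and 0.75 mM Ni²⁺ for 24 h at 22°C, then washed thrice in PBS. Cells (1×10⁹ cfu/mL final) start the reaction in 10 mM PBS with 5 mM urea and inhibitor. Timed aliquots read by Berthelot; triplicate.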

Sporosarcina pasteurii [7] = experiment: Reversible inhibition of Sporosarcina pasteurii CCM 2056 urease using urea as substrate assessed as ammonia levels after 120 mins by fast dilution assay
[8] = target: T2, Urease subunit alpha/Urease subunit beta (Helicobacter pylori (strain ATCC 700392 / 26695) (Campylobacterpylori), UniProt P69996+P14916); experiment: as §3; assay type: protein-complex assay; procedure, shortened: as §4
[9] = target: T2, Urease subunit alpha/Urease subunit beta; experiment: as §5; procedure, shortened: as §6
[10] = target: Urease subunit alpha/Urease subunit beta (Helicobacter pylori (strain ATCC 700392 / 26695) (Campylobacterpylori)) (UniProt P69996+P14916); experiment: Competitive reversible inhibition of recombinant Helicobacter pylori urease […] in transformed Escherichia coli rosetta DE3 after 120 mins by Lineweaver-Burk plot analysis; assay type: protein-complex assay
Procedure, shortened: (§7)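 Homogeneous recombinant H. pylori urease purified from E. coli Rosetta (DE3) pGEM::ureOP (488 pM final) added to mixtures with rising inhibitor levels and 0.1–2.5 mM urea, 3 mM phosphate pH 7.5, 37°C. Ammonia measured by Berthelot reaction. Ki from Lineweaver-Burk plots, at least 5 inhibitor concentrations, in triplicate.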

[11] = target: T1, Urease subunit alpha/Urease subunit beta; experiment: Inhibition of recombinant Helicobacter pylori urease expressed in Escherichia coli rosetta DE3 after 120 mins by Berthelot colorimetric analysis; procedure, shortened: as §7
[12] = target: T2, Urease subunit alpha/Urease subunit beta; experiment: as §1; assay type: protein-complex assay; procedure, shortened: as §2

T1 sequence (P69996 whole entry): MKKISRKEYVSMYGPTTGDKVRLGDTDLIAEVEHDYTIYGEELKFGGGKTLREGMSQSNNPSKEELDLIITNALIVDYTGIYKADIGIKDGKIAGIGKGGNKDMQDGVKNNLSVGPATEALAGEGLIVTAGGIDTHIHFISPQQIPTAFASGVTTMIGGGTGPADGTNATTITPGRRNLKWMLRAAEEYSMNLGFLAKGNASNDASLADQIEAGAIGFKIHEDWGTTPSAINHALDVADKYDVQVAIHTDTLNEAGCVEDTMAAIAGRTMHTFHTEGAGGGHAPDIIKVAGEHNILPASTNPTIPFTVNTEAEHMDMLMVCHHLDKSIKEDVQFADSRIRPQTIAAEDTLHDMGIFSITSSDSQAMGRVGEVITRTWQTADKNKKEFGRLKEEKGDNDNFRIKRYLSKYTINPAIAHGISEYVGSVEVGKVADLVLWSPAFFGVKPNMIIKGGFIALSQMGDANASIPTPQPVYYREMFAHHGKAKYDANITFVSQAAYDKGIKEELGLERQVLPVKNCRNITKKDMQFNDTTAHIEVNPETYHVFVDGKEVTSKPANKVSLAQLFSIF
T1 sequence (P14916 whole entry, further chain): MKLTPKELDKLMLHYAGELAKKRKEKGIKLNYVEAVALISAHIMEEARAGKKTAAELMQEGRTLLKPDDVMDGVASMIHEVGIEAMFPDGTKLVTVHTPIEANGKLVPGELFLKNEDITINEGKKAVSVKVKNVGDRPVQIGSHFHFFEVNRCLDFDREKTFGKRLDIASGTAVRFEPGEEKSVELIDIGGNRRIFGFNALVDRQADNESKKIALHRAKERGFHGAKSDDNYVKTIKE
T2 sequence (P69996 whole entry): as the sequence (P69996 whole entry) above
T2 sequence (P14916 whole entry): as the sequence (P14916 whole entry, further chain) above
Chain of Urease subunit alpha/Urease subunit beta (Helicobacter pylori (strain ATCC 700392 / 26695) (Campylobacterpylori)) (P14916 whole entry, looked up): as the sequence (P14916 whole entry, further chain) above
Chain of Urease subunit alpha/Urease subunit beta (Helicobacter pylori (strain ATCC 700392 / 26695) (Campylobacterpylori)) (P69996 whole entry, looked up): as the sequence (P69996 whole entry) above

Row | SMILES | Ki [1] [µM] | IC50 [2] [µM] | competitive inhibition (qualitative call) (Sporosarcina pasteurii [3]) | IC50 [4] [µM] | IC50 [5] [µM] | IC50 [6] [µM] | reversible inhibition (qualitative) (Sporosarcina pasteurii [7]) | IC50 [8] | IC50 [9] | inhibition mode (competitive reversible) [10] | Ki [11] [µM] | IC50 [12]
1 | CC(C)[C@@H](C(=O)O)n1[se]c2ccccc2c1=O | 1.01 | 25.4 | Active | 38.4 | 390 | 186 | Active | – | – | – | – | –
2 | C[C@@H](C(=O)O)n1[se]c2ccccc2c1=O | 0.883 | 611 | Active | 196 | – | – | Active | Not Active | Not Active | – | – | –
3 | COC(=O)CCCNC(=O)c1ccccc1[Se][Se]c1ccccc1C(=O)NCCCC(=O)OC | 0.00348 | 11.8 | Active | 20.1 | – | – | Active | Not Active | Not Active | Active | 0.184 | –
4 | O=C(Nc1ccccc1)c1ccccc1[Se][Se]c1ccccc1C(=O)Nc1ccccc1 [EBSELEN DISELENIDE] | 0.00944 | 6.7 | Active | 10.9 | 38.7 | 87 | Active | – | – | Active | 0.651 | –
5 | CC(=O)NO [ACETOHYDROXAMIC ACID] | 3.3 | 156 | Active | 96 | – | 154 | Active | Not Active | – | – | 96 | –
6 | CC(C)C[C@@H](C(=O)O)n1[se]c2ccccc2c1=O | 0.936 | 69.5 | Active | 95 | – | 301 | Active | Not Active | – | – | – | –
7 | O=C(O)CCn1[se]c2ccccc2c1=O | 1.21 | – | Active | 38 | – | – | Active | Not Active | Not Active | – | – | Not Active
8 | O=C(O)c1ccccc1[Se][Se]c1ccccc1C(=O)O | 319 | – | Active | 794 | – | – | Active | Not Active | Not Active | – | – | Not Active
9 | COC(=O)CNC(=O)c1ccccc1[Se][Se]c1ccccc1C(=O)NCC(=O)OC | 0.00667 | 83.5 | Active | 85 | – | – | Active | Not Active | Not Active | Active | 0.915 | –
10 | COC(=O)Cn1[se]c2ccccc2c1=O | 0.084 | 2.12 | Active | 9.2 | 3.47 | 108 | Active | – | – | – | – | –
11 | CCC(C)[C@@H](C(=O)OC)n1[se]c2ccccc2c1=O (stereo partly specified) | 0.164 | 4.07 | Active | 25.8 | – | 96 | Active | Not Active | – | – | – | –
12 | O=C(O)CCCn1[se]c2ccccc2c1=O | 0.806 | 98 | Active | 37 | – | 103 | Active | Not Active | – | – | – | –
